Measured values: ChEMBL document CHEMBL1649269, “In vitro activities of three new dihydrofolate reductase inhibitors against clinical isolates of gram-positive bacteria” (2009)
≈ marks a conversion by molar mass, not a printed value.

Legend:
Streptococcus pneumoniae [1] = test: Antimicrobial activity against Streptococcus pneumoniae assessed as susceptible isolates by agar dilution method; assay type: functional
Outline: (§1)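 Clinical isolates of beta-hemolytic streptococci, S. mitis and S. pneumoniae were tested by CLSI methodology, with Mueller-Hinton medium supplemented with 5% lysed horse blood. S. aureus ATCC 29213 and S. pneumoniae ATCC 49619 served as control strains. The percentage of susceptible isolates was derived from CLSI breakpoints.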

Staphylococcus aureus [2] = test: Antimicrobial activity against vancomycin-resistant Staphylococcus aureus assessed as susceptible isolates by agar dilution method; assay type: functional
[3] = Antimicrobial activity against Group C Streptococcus by agar dilution method; assay type: functional; conditions: Streptococcus sp. 'group C'; outline: as §1
[4] = test system: Streptococcus sp. 'group B'; test: Antimicrobial activity against Group B Streptococcus assessed as susceptible isolates by agar dilution method; assay type: functional; outline: as §1
[5] = Antimicrobial activity against Group G Streptococcus assessed as susceptible isolates by agar dilution method; assay type: functional, Streptococcus sp. 'group G'; outline: as §1
[6] = Antimicrobial activity against Group C Streptococcus assessed as susceptible isolates by agar dilution method; assay type: functional, Streptococcus sp. 'group C'; outline: as §1
Streptococcus pneumoniae [7] = test: Antimicrobial activity against Streptococcus pneumoniae by agar dilution method; assay type: functional; outline: as §1
[8] = test system: Streptococcus sp. 'group A'; test: Antimicrobial activity against Group A Streptococcus assessed as susceptible isolates by agar dilution method; assay type: functional; outline: as §1
Corynebacterium sp. = test: Antimicrobial activity against Corynebacterium spp. by agar dilution method; assay type: functional
Staphylococcus aureus [9] = test: Antimicrobial activity against Heterovancomycin-resistant Staphylococcus aureus assessed as susceptible isolates by agar dilution method; assay type: functional
[10] = test system: Streptococcus sp. 'group B'; test: Antimicrobial activity against Group B Streptococcus by agar dilution method; assay type: functional; outline: as §1
Streptococcus mitis = test: Antimicrobial activity against Streptococcus mitis by broth dilution method
Staphylococcus aureus [11] = test: Antimicrobial activity against methicillin-sensitive Staphylococcus aureus assessed as susceptible isolates by agar dilution method; assay type: functional
Outline: (§2)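 MICs against clinical MRSA or MSSA isolates by CLSI agar dilution, with S. aureus ATCC 29213 as control strain. Percentage of susceptible isolates was calculated from the MICs using CLSI breakpoints.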

Listeria monocytogenes = test: Antimicrobial activity against Listeria monocytogenes by agar dilution method; assay type: functional
Outline: (§3)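 CLSI agar dilution MIC testing of clinical isolates of staphylococci and Listeria. S. aureus ATCC 29213 and S. pneumoniae ATCC 49619 served as control strains. The percentage of susceptible isolates was calculated from CLSI breakpoints.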

Staphylococcus aureus [12] = test: Antimicrobial activity against methicillin-resistant Staphylococcus aureus by agar dilution method; assay type: functional; outline: as §2
Staphylococcus aureus [13] = test: Antimicrobial activity against Heterovancomycin-resistant Staphylococcus aureus by agar dilution method; assay type: functional
Outline: (§4)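 Clinical S. aureus isolates classed as hVISA or VISA by population analysis profiling. MICs by CLSI agar dilution, with S. aureus ATCC 29213 as control strain.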

Staphylococcus aureus [14] = test: Antimicrobial activity against vancomycin-resistant Staphylococcus aureus by agar dilution method; assay type: functional; outline: as §4
[15] = test system: Streptococcus sp. 'group A'; test: Antimicrobial activity against Group A Streptococcus by agar dilution method; assay type: functional; outline: as §1
Staphylococcus aureus [16] = test: Antimicrobial activity against methicillin-sensitive Staphylococcus aureus by agar dilution method; assay type: functional; outline: as §2
Staphylococcus [17] = test: Antimicrobial activity against Coagulase-negative Staphylococcus by agar dilution method; assay type: functional; outline: as §3
[18] = Antimicrobial activity against Group G Streptococcus by agar dilution method; assay type: functional; conditions: Streptococcus sp. 'group G'; outline: as §1
Staphylococcus [19] = test: Antimicrobial activity against Coagulase-negative Staphylococcus assessed as susceptible isolates by agar dilution method; assay type: functional; outline: as §3

Compound	Activity (Staphylococcus aureus [2])	MIC50 [3]	MIC90 [3]	Activity [4]	Activity [5]	Activity [6]	MIC50 (Streptococcus pneumoniae [7])	MIC90 (Streptococcus pneumoniae [7])	Activity [8]	MIC50 (Corynebacterium sp.)	MIC90 (Corynebacterium sp.)	Activity (Staphylococcus aureus [9])	MIC50 [10]	MIC90 [10]	MIC (Streptococcus mitis)	MIC50 (Streptococcus mitis)	Activity (Staphylococcus aureus [11])	MIC50 (Listeria monocytogenes)	MIC90 (Listeria monocytogenes)	MIC (Staphylococcus aureus [12])	also measured
CN(C)c1ccc(O)c2c1C[C@H]1C[C@H]3[C@H](N(C)C)C(O)=C(C(N)=O)C(=O)[C@@]3(O)C(O)=C1C2=O [MINOCYCLINE]	96%	0.25 µg/mL (≈ 0.546 µM)	4 µg/mL (≈ 8.74 µM)	29%	75%	84%	0.25 µg/mL (≈ 0.546 µM)	0.25 µg/mL (≈ 0.546 µM)	100%	2 µg/mL (≈ 4.37 µM)	16 µg/mL (≈ 35 µM)	92%	16 µg/mL (≈ 35 µM)	32 µg/mL (≈ 69.9 µM)	0.25 µg/mL (≈ 0.546 µM)	0.25 µg/mL (≈ 0.546 µM)	100%	0.25 µg/mL (≈ 0.546 µM)	16 µg/mL (≈ 35 µM)	0.25 µg/mL (≈ 0.546 µM)	Activity (Streptococcus pneumoniae [1]): 93%; MIC (Listeria monocytogenes): 0.25 µg/mL (≈ 0.546 µM); MIC50 (Staphylococcus aureus [12]): 0.25 µg/mL (≈ 0.546 µM); MIC90 (Staphylococcus aureus [12]): 0.25 µg/mL (≈ 0.546 µM); MIC50 (Staphylococcus aureus [13]): 0.25 µg/mL (≈ 0.546 µM); MIC90 (Staphylococcus aureus [13]): 0.5 µg/mL (≈ 1.09 µM); MIC50 (Staphylococcus aureus [14]): 1 µg/mL (≈ 2.19 µM); MIC90 (Staphylococcus aureus [14]): 4 µg/mL (≈ 8.74 µM); MIC [15]: 0.12 µg/mL (≈ 0.262 µM); MIC50 [15]: 0.12 µg/mL (≈ 0.262 µM); MIC90 [15]: 0.25 µg/mL (≈ 0.546 µM); MIC (Staphylococcus aureus [16]): 0.25 µg/mL (≈ 0.546 µM); MIC50 (Staphylococcus aureus [16]): 0.25 µg/mL (≈ 0.546 µM); MIC90 (Staphylococcus aureus [16]): 0.25 µg/mL (≈ 0.546 µM); MIC50 (Staphylococcus [17]): 0.5 µg/mL (≈ 1.09 µM); MIC90 (Staphylococcus [17]): 2 µg/mL (≈ 4.37 µM); MIC50 [18]: 0.25 µg/mL (≈ 0.546 µM); MIC90 [18]: 16 µg/mL (≈ 35 µM); Activity (Staphylococcus [19]): 96%
CCCCCCCCCC(=O)N[C@@H](Cc1c[nH]c2ccccc12)C(=O)N[C@H](CC(N)=O)C(=O)N[C@@H](CC(=O)O)C(=O)N[C@@H]1C(=O)NCC(=O)N[C@@H](CCCN)C(=O)N[C@@H](CC(=O)O)C(=O)N[C@H](C)C(=O)N[C@@H](CC(=O)O)C(=O)NCC(=O)N[C@H](CO)C(=O)N[C@@H]([C@H](C)CC(=O)O)C(=O)N[C@@H](CC(=O)c2ccccc2N)C(=O)O[C@@H]1C	71%	0.03 µg/mL (≈ 0.0185 µM)	0.12 µg/mL (≈ 0.074 µM)	100%	100%	100%	0.06 µg/mL (≈ 0.037 µM)	0.12 µg/mL (≈ 0.074 µM)	100%	0.06 µg/mL (≈ 0.037 µM)	0.12 µg/mL (≈ 0.074 µM)	96%	0.015 µg/mL (≈ 0.00926 µM)	0.06 µg/mL (≈ 0.037 µM)	0.006 µg/mL (≈ 0.0037 µM)	0.25 µg/mL (≈ 0.154 µM)	100%	1 µg/mL (≈ 0.617 µM)	2 µg/mL (≈ 1.23 µM)	0.12 µg/mL (≈ 0.074 µM)	MIC [10]: 0.015 µg/mL (≈ 0.00926 µM); MIC50 (Staphylococcus aureus [12]): 0.12 µg/mL (≈ 0.074 µM); MIC90 (Staphylococcus aureus [12]): 0.25 µg/mL (≈ 0.154 µM); MIC50 (Staphylococcus aureus [13]): 0.5 µg/mL (≈ 0.309 µM); MIC90 (Staphylococcus aureus [13]): 0.5 µg/mL (≈ 0.309 µM); MIC50 (Staphylococcus aureus [14]): 1 µg/mL (≈ 0.617 µM); MIC90 (Staphylococcus aureus [14]): 2 µg/mL (≈ 1.23 µM); MIC [15]: 0.015 µg/mL (≈ 0.00926 µM); MIC50 [15]: 0.015 µg/mL (≈ 0.00926 µM); MIC90 [15]: 0.03 µg/mL (≈ 0.0185 µM); MIC50 (Staphylococcus aureus [16]): 0.25 µg/mL (≈ 0.154 µM); MIC90 (Staphylococcus aureus [16]): 0.25 µg/mL (≈ 0.154 µM); MIC50 (Staphylococcus [17]): 0.25 µg/mL (≈ 0.154 µM); MIC90 (Staphylococcus [17]): 0.5 µg/mL (≈ 0.309 µM); MIC [18]: 0.015 µg/mL (≈ 0.00926 µM); MIC50 [18]: 0.015 µg/mL (≈ 0.00926 µM); MIC90 [18]: 0.03 µg/mL (≈ 0.0185 µM); Activity (Staphylococcus [19]): 100%
